The text below walks through data of ChEMBL document CHEMBL4330069, “Boosting the efficacy of anti-MRSA β-lactam antibiotics via an easily accessible, non-cytotoxic and orally bioavailable FtsZ inhibitor” (Eur J Med Chem, 2019).

Structures are written as SMILES. ≈ marks a conversion by molar mass, not a printed value.

Common to all, as to type: functional
Assay [1] relates to Staphylococcus aureus. The assay can be described thus: Synergistic antibacterial activity against multidrug-resistant Staphylococcus aureus isolate 200 in presence of cefuroxime by broth microdilution assay. In short, it runs like this: (§1)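 Clinical MRSA isolate panel; compound and β-lactam tested alone and in combination by CLSI broth microdilution, compounds dissolved in DMSO, growth inhibition scored by eye, run in duplicate. FIC index = FIC(compound) + FIC(drug), each the MIC in combination divided by the MIC alone; an index ≤ 0.5 was called synergy.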

For assay [2], the system named is Staphylococcus aureus. Kind of assay: Synergistic antibacterial activity against multidrug-resistant Staphylococcus aureus isolate 774 in presence of methicillin by broth microdilution assay.
For assay [3], the system named is Staphylococcus aureus. The assay can be described thus: Synergistic antibacterial activity against multidrug-resistant Staphylococcus aureus isolate 231 in presence of amoxicillin by broth microdilution assay. In short, it runs like this: as §1
Assay [4] concerns Staphylococcus aureus. The assay can be described thus: Synergistic antibacterial activity against multidrug-resistant Staphylococcus aureus isolate 1402 assessed as fractional Inhibitory concentration index in presence of amoxicillin by broth microdilution assay. In short, it runs like this: (§2)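 CLSI broth microdilution run on clinical MRSA isolates with each β-lactam alone, the test agent alone, and the two combined; agents dissolved in DMSO. Growth inhibition was read by eye. FIC index = FIC(compound) + FIC(β-lactam), where each FIC is the MIC in combination divided by the MIC alone. An index ≤0.5 was taken as synergy.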

Assay [5] concerns Staphylococcus aureus. The assay can be described thus: Synergistic antibacterial activity against multidrug-resistant Staphylococcus aureus isolate 1717 in presence of amoxicillin by broth microdilution assay. In short, it runs like this:
as §1

For assay [6], the system named is Staphylococcus aureus. The assay can be described thus: Synergistic antibacterial activity against multidrug-resistant Staphylococcus aureus isolate 2919 in presence of meropenem by broth microdilution assay. The procedure, abridged: (§3)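 CLSI broth microdilution on clinical MRSA isolates. MICs were measured for the β-lactam alone, the test agent alone and the two combined. Compounds were dissolved in DMSO, and growth inhibition was scored by eye. FIC index is the sum, over both agents, of MIC in combination divided by MIC alone. An FIC index ≤0.5 was taken as synergy.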

The test system of assay [7] is Staphylococcus aureus. The assay can be described thus: Synergistic antibacterial activity against multidrug-resistant Staphylococcus aureus isolate 3411 assessed as fractional Inhibitory concentration index in presence of cloxacillin by broth microdilution assay.
The test system of assay [8] is Staphylococcus aureus. Kind of assay: Synergistic antibacterial activity against multidrug-resistant Staphylococcus aureus isolate 1449 in presence of amoxicillin by broth microdilution assay. In short, it runs like this: as §1
Assay [9] concerns Staphylococcus aureus. Kind of assay: Synergistic antibacterial activity against multidrug-resistant Staphylococcus aureus isolate 2973 assessed as fractional Inhibitory concentration index in presence of cloxacillin by broth microdilution assay.
Assay [10] deals with Staphylococcus aureus. The assay can be described thus: Synergistic antibacterial activity against multidrug-resistant Staphylococcus aureus isolate 256 in presence of amoxicillin by broth microdilution assay. The procedure, abridged:
as §3

Assay [11] deals with Staphylococcus aureus. Kind of assay: Synergistic antibacterial activity against multidrug-resistant Staphylococcus aureus isolate 85 in presence of meropenem by broth microdilution assay.
The test system of assay [12] is Staphylococcus aureus. Kind of assay: Synergistic antibacterial activity against multidrug-resistant Staphylococcus aureus isolate 1402 in presence of amoxicillin by broth microdilution assay. In short, it runs like this: as §1
The test system of assay [13] is Staphylococcus aureus. The assay can be described thus: Synergistic antibacterial activity against multidrug-resistant Staphylococcus aureus isolate 2728 in presence of cloxacillin by broth microdilution assay. The procedure, abridged:
as §3

Assay [14] concerns Staphylococcus aureus. The assay can be described thus: Synergistic antibacterial activity against multidrug-resistant Staphylococcus aureus isolate 2895 in presence of meropenem by broth microdilution assay. In short, it runs like this:
as §3

In assay [15] the test system is Staphylococcus aureus. The assay can be described thus: Synergistic antibacterial activity against multidrug-resistant Staphylococcus aureus isolate 2490 in presence of cefuroxime by broth microdilution assay. In short, it runs like this: as §1
Assay [16] relates to Staphylococcus aureus. The assay can be described thus: Synergistic antibacterial activity against multidrug-resistant Staphylococcus aureus isolate 200 assessed as fractional Inhibitory concentration index in presence of meropenem by broth microdilution assay. The procedure, abridged: as §2
The test system of assay [17] is Staphylococcus aureus. The assay can be described thus: Antibacterial activity against multidrug-resistant Staphylococcus aureus isolate 254 by broth microdilution assay. In short, it runs like this:
(§4)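 Broth microdilution MIC per CLSI guidelines against clinical MRSA isolates, for β-lactams and test compound alone and in combination. Compounds were dissolved in DMSO. Growth was read by eye, in duplicate. FIC index = FIC(compound) + FIC(drug); synergy defined as FIC index ≤0.5.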

Assay [18] relates to Staphylococcus aureus. Kind of assay: Synergistic antibacterial activity against multidrug-resistant Staphylococcus aureus isolate 757 in presence of cefuroxime by broth microdilution assay.
The test system of assay [19] is Staphylococcus aureus. Kind of assay: Synergistic antibacterial activity against multidrug-resistant Staphylococcus aureus isolate 2919 assessed as fractional Inhibitory concentration index in presence of meropenem by broth microdilution assay.
The test system of assay [20] is Staphylococcus aureus. Kind of assay: Synergistic antibacterial activity against multidrug-resistant Staphylococcus aureus isolate 417 assessed as fractional Inhibitory concentration index in presence of meropenem by broth microdilution assay.
Assay [21] concerns Staphylococcus aureus. Kind of assay: Synergistic antibacterial activity against multidrug-resistant Staphylococcus aureus isolate 3267 in presence of amoxicillin by broth microdilution assay. The procedure, abridged:
as §3

The test system of assay [22] is Staphylococcus aureus. Kind of assay: Antibacterial activity against multidrug-resistant Staphylococcus aureus isolate 3580 by broth microdilution assay. The procedure, abridged: as §4
Assay [23] deals with Staphylococcus aureus. The assay can be described thus: Synergistic antibacterial activity against multidrug-resistant Staphylococcus aureus isolate 2895 in presence of cloxacillin by broth microdilution assay. The procedure, abridged:
as §3

Assay [24] concerns Staphylococcus aureus. Kind of assay: Synergistic antibacterial activity against multidrug-resistant Staphylococcus aureus isolate 774 in presence of cefuroxime by broth microdilution assay.

On to `CCCCCCCCCNc1ccc(F)c(C(N)=O)c1F`, for which the MIC in the assay on Staphylococcus aureus [1] is 2 µg/mL; in the assay with Staphylococcus aureus [2], 4 µg/mL; with Staphylococcus aureus [3] it was 4 µg/mL; with Staphylococcus aureus [5] it was 2 µg/mL; in the assay on Staphylococcus aureus [6], 4 µg/mL; with Staphylococcus aureus [8] it was 0.5 µg/mL. Besides, the MIC with Staphylococcus aureus [10] was 16 µg/mL; in the assay on Staphylococcus aureus [11], 8 µg/mL; in the assay on Staphylococcus aureus [12], 4 µg/mL; with Staphylococcus aureus [13] it was 1 µg/mL; in the assay with Staphylococcus aureus [14] it was 2 µg/mL; with Staphylococcus aureus [15], 2 µg/mL. Further, the MIC with Staphylococcus aureus [17] worked out at 16 µg/mL (≈ 53.6 µM); in the assay on Staphylococcus aureus [18] it was 2 µg/mL; in the assay with Staphylococcus aureus [21], 2 µg/mL; against Staphylococcus aureus [22] it was 32 µg/mL (≈ 107 µM); in the assay with Staphylococcus aureus [23], 2 µg/mL; in the assay on Staphylococcus aureus [24] it was 2 µg/mL. The “fractional inhibitory concentration index (FICI)” value in the assay with Staphylococcus aureus [4] is 1; with Staphylococcus aureus [7] it was 0.5; in the assay with Staphylococcus aureus [9] it was 0.1; with Staphylococcus aureus [16] it was 8; with Staphylococcus aureus [19] it was 4.3; in the assay with Staphylococcus aureus [20], 0.2.
